According to ChEMBL document CHEMBL2417469, “Synthesis of novel analogs of 2-pyrazoline obtained from [(7-chloroquinolin-4-yl)amino]chalcones and hydrazine as potential antitumor and antimalarial agents” (Eur J Med Chem, 2013):
In brackets after ≈: the same amount, converted by molar mass.

Tests used:
SNB-75 = experiment: Cytotoxicity against human SNB75 cells after 48 hrs by SRB assay; type: functional; details: SNB-75, 48 h
How it was run: (§1)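 NCI 60-cell screen. Cells grew 24 h (37 °C, 5% CO2) before compound was added. Compounds were in DMSO and diluted in medium with gentamicin, then tested at five levels (100, 10, 1.0, 0.1, 0.01 µM) with 48 h continuous exposure. Adherent cells were fixed with TCA (10% final) and stained with 0.4% SRB, absorbance read at 515 nm. A time-zero plate was included. LC50 is the concentration giving 50% loss of protein relative to time zero.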

IGROV-1 = experiment: Cytotoxicity against human IGROV1 cells after 48 hrs by SRB assay; type: functional; details: IGROV-1, 48 h
How it was run: (§2)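 NCI 60-cell-line screen. Cells preincubated 24 h at 37 °C, 5% CO2; time-zero plates TCA-fixed. Compounds dissolved in DMSO and tested at five concentrations (100, 10, 1.0, 0.1, 0.01 µM) for 48 h continuous exposure. Adherent cells fixed with cold TCA (10% final), then SRB stained; absorbance at 515 nm. GI50, TGI and LC50 calculated from growth relative to time-zero and untreated controls.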

OVCAR-5 = experiment: Cytotoxicity against human OVCAR5 cells after 48 hrs by SRB assay; type: functional; details: OVCAR-5, 48 h; how it was run: as §2
UACC-257 = experiment: Cytotoxicity against human UACC257 cells after 48 hrs by SRB assay; type: functional; details: UACC-257, 48 h; how it was run: as §1
SF-295 = experiment: Cytotoxicity against human SF295 cells after 48 hrs by SRB assay; type: functional; details: SF-295, 48 h; how it was run: as §2
[1] = Toxicity in RBC (unknown origin) assessed as hemolysis after 48 hrs at 20 to 80 ug/ml by spectrophotometry; type: cell-based, Erythrocyte; details: red blood cells (RBC); read-out: Activity
How it was run: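 Red blood cells at 5% hematocrit in RPMI 1640 exposed to 20, 40 and 80 µg/mL for 48 h at 37 °C; free hemoglobin read spectrophotometrically at 542 nm.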

NCI-H226 = experiment: Cytotoxicity against human NCI-H226 cells after 48 hrs by SRB assay; type: functional; details: NCI-H226, 48 h; how it was run: as §2
U-251 = experiment: Cytotoxicity against human U251 cells after 48 hrs by SRB assay; type: functional; details: U-251, 48 h; for CC50: read-out: LC50 (the source's name); how it was run: as §1
A498 = experiment: Cytotoxicity against human A498 cells after 48 hrs by SRB assay; type: functional; details: A498, 48 h; for CC50: read-out: LC50 (the source's name); how it was run: as §2
Plasmodium falciparum [2] = experiment: Antimalarial activity against Plasmodium falciparum NF54 infected in human serum at 20 ug/ml after 48 hrs by fluorometric method; type: functional
How it was run: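 Asynchronous P. falciparum NF54 at 1.5–2% parasitemia, 5% hematocrit in RPMI with 10% human serum, exposed 48 h at 37 °C under 90% N2/5% CO2/5% O2 at the stated concentration; parasite DNA stained with ethidium bromide after proteinase K lysis; viability % = (Flu treated − medium)/(Flu untreated − medium) ×100; triplicate.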

UO-31 = experiment: Cytotoxicity against human UO31 cells after 48 hrs by SRB assay; type: functional; details: UO-31, 48 h; how it was run: as §1
SF-268 = experiment: Cytotoxicity against human SF268 cells after 48 hrs by SRB assay; type: functional; details: SF-268, 48 h; how it was run: as §2
RXF 393 = experiment: Cytotoxicity against human RXF393 cells after 48 hrs by SRB assay; type: functional; details: RXF 393, 48 h; how it was run: as §2
[3] = Cytotoxicity against human EKVX cells after 48 hrs by SRB assay; type: functional; how it was run: as §2
DU-145 = experiment: Cytotoxicity against human DU145 cells after 48 hrs by SRB assay; type: functional; details: DU-145, 48 h; how it was run: as §2
MDA-MB-231 = experiment: Cytotoxicity against human MDA-MB-231 cells after 48 hrs by SRB assay; type: functional; details: MDA-MB-231, 48 h; how it was run: as §2
OVCAR-4 = experiment: Cytotoxicity against human OVCAR4 cells after 48 hrs by SRB assay; type: functional; details: OVCAR-4, 48 h; how it was run: as §2
HCC 2998 = experiment: Cytotoxicity against human HCC2998 cells after 48 hrs by SRB assay; type: functional; details: HCC 2998, 48 h; how it was run: as §2
SW-620 = experiment: Cytotoxicity against human SW620 cells after 48 hrs by SRB assay; type: functional; details: SW-620, 48 h; how it was run: as §1
K562 = experiment: Cytotoxicity against human K562 cells after 48 hrs by SRB assay; type: functional; details: K562, 48 h; how it was run: as §2
SF-539 = experiment: Cytotoxicity against human SF539 cells after 48 hrs by SRB assay; type: functional; details: SF-539, 48 h; for CC50: read-out: LC50 (the source's name); how it was run: as §2
MOLT-4 = experiment: Cytotoxicity against human MOLT4 cells after 48 hrs by SRB assay; type: functional; details: MOLT-4, 48 h; how it was run: as §2
SNB-19 = experiment: Cytotoxicity against human SNB19 cells after 48 hrs by SRB assay; type: functional; details: SNB-19, 48 h; how it was run: as §1
Plasmodium falciparum [4] = experiment: Antimalarial activity against Plasmodium falciparum NF54 infected in human serum after 48 hrs by fluorometric method; type: functional, organism-based
How it was run: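 Asynchronous P. falciparum NF54 cultures at 1.5–2% parasitemia, 5% hematocrit in RPMI with 10% human serum; equal volumes of parasite suspension and compound dilutions (from 100 µg/mL stock) incubated 48 h, 37 °C, 90% N2/5% CO2/5% O2. DNA extracted with proteinase K lysis, stained with ethidium bromide; fluorescence-based viability vs compound-free control. IC50 by Probit; triplicate.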

NCI-H322M = experiment: Cytotoxicity against human NCI-H322M cells after 48 hrs by SRB assay; type: functional; how it was run: as §2
TK-10 = experiment: Cytotoxicity against human TK10 cells after 48 hrs by SRB assay; type: functional; details: TK-10, 48 h; how it was run: as §1

COc1cc(C2CC(c3cccc(Nc4ccnc5cc(Cl)ccc45)c3)=NN2C=O)cc(OC)c1OC (centres undefined)
GI50 (SNB-75): 0.38 µM
LC50 (50% net cell kill) (SNB-75): 51 µM
GI50 (IGROV-1): 3.29 µM
LC50 (concentration killing 50% of cells relative to time zero) (IGROV-1): > 100 µM
GI50 (OVCAR-5): 4.32 µM
LC50 (OVCAR-5): > 100 µM
GI50 (UACC-257): 1.4 µM
LC50 (UACC-257): > 100 µM
GI50 (SF-295): 0.38 µM
LC50 (SF-295): > 100 µM
hemolysis at 48 h [1]: 3.4%
GI50 (NCI-H226): 2.2 µM
LC50 (50% lethal concentration) (NCI-H226): > 100 µM
GI50 (U-251): 0.45 µM
CC50 (U-251): > 100 µM
GI50 (A498): 0.29 µM
CC50 (A498): > 100 µM
inhibition at 20 µg/mL (Plasmodium falciparum [2]): 24.6%
GI50 (UO-31): 1.3 µM
LC50 (UO-31): > 100 µM
GI50 (SF-268): 2.55 µM
LC50 (SF-268): > 100 µM
GI50 (RXF 393): 1.54 µM
LC50 (concentration killing 50% of cells) (RXF 393): 73.4 µM
GI50 [3]: 0.98 µM
LC50 [3]: > 100 µM
GI50 (DU-145): 2.68 µM
LC50 (concentration killing 50% of cells) (DU-145): > 100 µM
GI50 (MDA-MB-231): 1.6 µM
LC50 (concentration killing 50% of cells present at time zero) (MDA-MB-231): > 100 µM
GI50 (OVCAR-4): 1.13 µM
LC50 (OVCAR-4): > 100 µM
GI50 (HCC 2998): 2.16 µM
LC50 (HCC 2998): > 100 µM
GI50 (SW-620): 0.47 µM
LC50 (SW-620): > 100 µM
GI50 (K562): 0.43 µM
LC50 (concentration killing 50% of cells) (K562): > 100 µM
GI50 (SF-539): 0.81 µM
CC50 (SF-539): 55.5 µM
GI50 (MOLT-4): 0.59 µM
LC50 (MOLT-4): > 100 µM
GI50 (SNB-19): 3.42 µM
LC50 (SNB-19): > 100 µM

CC(=O)N1N=C(c2ccc(Nc3ccnc4cc(Cl)ccc34)cc2)CC1c1ccc(Cl)cc1 (centres undefined)
LC50 (50% net cell kill) (SNB-75): > 100 µM
GI50 (IGROV-1): > 100 µM
LC50 (concentration killing 50% of cells relative to time zero) (IGROV-1): > 100 µM
GI50 (OVCAR-5): > 100 µM
LC50 (OVCAR-5): > 100 µM
IC50 (Plasmodium falciparum [4]): 54.6 µg/mL (≈ 115 µM)
GI50 (UACC-257): > 100 µM
LC50 (UACC-257): > 100 µM
GI50 (SF-295): 3.58 µM
LC50 (SF-295): > 100 µM
hemolysis at 48 h [1]: 3.4%
GI50 (NCI-H226): > 100 µM
LC50 (50% lethal concentration) (NCI-H226): > 100 µM
GI50 (U-251): > 100 µM
CC50 (U-251): > 100 µM
GI50 (A498): > 100 µM
CC50 (A498): > 100 µM
inhibition at 20 µg/mL (Plasmodium falciparum [2]): 32.9%
GI50 (UO-31): 3.87 µM
LC50 (UO-31): > 100 µM
GI50 (SF-268): 9.1 µM
LC50 (SF-268): > 100 µM
GI50 (RXF 393): 5.07 µM
LC50 (concentration killing 50% of cells) (RXF 393): > 100 µM
LC50 [3]: > 100 µM
GI50 (DU-145): > 100 µM
LC50 (concentration killing 50% of cells) (DU-145): > 100 µM
GI50 (NCI-H322M): > 100 µM
LC50 (50% lethal concentration) (NCI-H322M): > 100 µM
GI50 (MDA-MB-231): > 100 µM
LC50 (concentration killing 50% of cells present at time zero) (MDA-MB-231): > 100 µM
GI50 (OVCAR-4): 6.92 µM
LC50 (OVCAR-4): > 100 µM
GI50 (HCC 2998): > 100 µM
LC50 (HCC 2998): > 100 µM
GI50 (SW-620): 100 µM
LC50 (SW-620): > 100 µM
GI50 (SF-539): > 100 µM
CC50 (SF-539): > 100 µM
GI50 (MOLT-4): 2.42 µM
LC50 (MOLT-4): > 100 µM
GI50 (SNB-19): > 100 µM
LC50 (SNB-19): > 100 µM
GI50 (TK-10): > 100 µM
LC50 (concentration giving 50% cell loss vs time zero) (TK-10): > 100 µM
